Calls of active or inactive are those of the source. The rule behind the calls is not given here.

Assay [1] has as its target T1, 5-hydroxytryptamine receptor 6 (Homo sapiens, UniProt P50406). Briefly: Displacement of [3H]-LSD from human 5HT6R expressed in HEK293 cell membranes after 1 hr by microbeta counting method. The essentials: (§1)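 HEK293 (5-HT1A, 5-HT6, 5-HT7b, D2L) or CHO-K1 (5-HT2A) membranes, all Tris–HCl with 4 mM MgCl2 plus receptor-specific EDTA/pargyline/ascorbate (D2L adds NaCl, KCl, CaCl2). Nonspecific binding: 10 μM 5-HT (5-HT1A, 5-HT7), chlorpromazine (5-HT2A), methiothepine (5-HT6), haloperidol (D2L). Triplicate, 7–8 concentrations (10⁻¹¹–10⁻⁴ M), filtration; Ki via Cheng–Prusoff, mean of three experiments. Incubation 1 h 37 °C; 5-HT1A 1 h and 5-HT2A 1.5 h, room temperature.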

For another assay, the target named is D(2) dopamine receptor (Homo sapiens, UniProt P14416). The assay is described as follows: Displacement of [3H]-Raclopride from human dopamine D2L receptor expressed in HEK293 cell membranes after 1 hr by microbeta counting method. The method in brief:
as §1

For assay [2], the target named is T1, 5-hydroxytryptamine receptor 6. Briefly: Antagonist activity at 5HT6R (unknown origin) transfected in NG108-15 cells co-transfected with CAMYEL assessed as reduction in cAMP levels after 5 mins by Coelanterazine H-based BRET assay. It counts as functional, cell-based. On the technique in general: Changes in cAMP serve as a functional read-out for many G protein-coupled receptors.

The target of assay [3] is 5-hydroxytryptamine receptor 7 (Homo sapiens, UniProt P34969). Briefly: Displacement of [3H]-5-CT from human 5HT7BR expressed in HEK293 cell membranes after 1 hr by microbeta counting method. The essentials:
as §1
In general terms: In a radioligand displacement assay an active substance lowers the binding of a labelled ligand.

Assay [4] concerns the target T2, 5-hydroxytryptamine receptor 1A (Homo sapiens, UniProt P08908).
T2 sequence (P08908 whole entry): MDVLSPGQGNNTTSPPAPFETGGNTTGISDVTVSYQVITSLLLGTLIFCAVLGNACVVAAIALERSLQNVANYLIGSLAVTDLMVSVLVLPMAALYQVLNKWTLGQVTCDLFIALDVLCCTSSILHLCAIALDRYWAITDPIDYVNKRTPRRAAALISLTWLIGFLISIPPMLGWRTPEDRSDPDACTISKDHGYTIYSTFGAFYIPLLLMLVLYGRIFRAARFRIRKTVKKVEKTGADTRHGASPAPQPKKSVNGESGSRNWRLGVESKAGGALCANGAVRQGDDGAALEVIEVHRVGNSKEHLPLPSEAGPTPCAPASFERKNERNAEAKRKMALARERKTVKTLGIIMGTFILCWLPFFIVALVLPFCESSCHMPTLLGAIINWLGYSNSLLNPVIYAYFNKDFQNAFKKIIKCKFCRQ
Briefly: Displacement of [3H]-8-OH-DPAT from human 5HT1AR expressed in HEK293 cell membranes after 1 hr by microbeta counting method. The essentials: (§2)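 HEK293 (5-HT1A, 5-HT6, 5-HT7b, D2L) or CHO-K1 (5-HT2A) membranes, all Tris–HCl with 4 mM MgCl2 plus receptor-specific EDTA/pargyline/ascorbate (D2L adds NaCl, KCl, CaCl2). Nonspecific binding: 10 μM 5-HT (5-HT1A, 5-HT7), chlorpromazine (5-HT2A), methiothepine (5-HT6), haloperidol (D2L). Triplicate, 7–8 concentrations (10⁻¹¹–10⁻⁴ M), filtration; Ki via Cheng–Prusoff, mean of three experiments.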

For assay [5], the target named is 5-hydroxytryptamine receptor 2A (Homo sapiens, UniProt P28223). The assay is described as follows: Displacement of [3H]-Ketanserin from human 5HT2AR expressed in CHO-K1 cell membranes after 1.5 hrs by microbeta counting method. The method in brief: as §2
For assay [6], the system named is Rattus norvegicus. The assay is described as follows: Reversal of PCP-induced cognitive impairment in Sprague-Dawley rat assessed as reduction in time spent exploring novel object over familiar object at 0.3 to 1 mg/kg, po administered 120 mins before familiarization phase measured for 3 mins post familiarization phase by novel object recognition assay. It counts as functional, organism-based. The essentials: (§3)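 Male Sprague–Dawley rats, habituated to the arena 5 min 24 h before testing. PCP (5 mg/kg i.p., 45 min) or scopolamine (1.25 mg/kg i.p., 30 min) given before familiarization trial T1; test compound or donepezil given p.o. 120 min before T1. T1 and T2 each last 3 min, separated by an inter-trial interval. DI = (EB−EA)/(EA+EB) from T2 exploration time; 8–10 rats/group; ANOVA with Newman–Keuls.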

Assay [7] deals with T1, 5-hydroxytryptamine receptor 6. Briefly: Binding affinity to 5HT6R (unknown origin).
For assay [8], the system named is Rattus norvegicus. Briefly: Reversal of SCOP-induced cognitive impairment in Sprague-Dawley rat assessed as reduction in time spent exploring novel object over familiar object at 1 mg/kg, po administered 120 mins before familiarization phase measured for 3 mins post familiarization phase by novel object recognition assay. It counts as functional, organism-based. The method in brief: as §3

Assay [9] concerns Rattus norvegicus. Briefly: Reversal of SCOP-induced cognitive impairment in Sprague-Dawley rat assessed as reduction in time spent exploring novel object over familiar object at 0.3 mg/kg, po administered 120 mins before familiarization phase measured for 3 mins post familiarization phase by novel object recognition assay. It counts as functional, organism-based.

Sequence of 5-hydroxytryptamine receptor 7 (P34969 whole entry): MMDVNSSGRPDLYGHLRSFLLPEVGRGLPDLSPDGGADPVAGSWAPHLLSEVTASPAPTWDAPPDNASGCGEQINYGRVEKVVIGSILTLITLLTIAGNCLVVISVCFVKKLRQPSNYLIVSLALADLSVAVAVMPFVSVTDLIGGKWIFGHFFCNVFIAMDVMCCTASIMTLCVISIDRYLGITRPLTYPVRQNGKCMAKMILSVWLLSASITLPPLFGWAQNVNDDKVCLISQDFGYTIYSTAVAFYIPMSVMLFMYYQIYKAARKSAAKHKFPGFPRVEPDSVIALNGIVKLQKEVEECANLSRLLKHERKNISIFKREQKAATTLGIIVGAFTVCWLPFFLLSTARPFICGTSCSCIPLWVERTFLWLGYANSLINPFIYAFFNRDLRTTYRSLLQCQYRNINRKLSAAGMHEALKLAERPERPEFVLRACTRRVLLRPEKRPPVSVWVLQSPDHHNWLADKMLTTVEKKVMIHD
T1 sequence (P50406 whole entry): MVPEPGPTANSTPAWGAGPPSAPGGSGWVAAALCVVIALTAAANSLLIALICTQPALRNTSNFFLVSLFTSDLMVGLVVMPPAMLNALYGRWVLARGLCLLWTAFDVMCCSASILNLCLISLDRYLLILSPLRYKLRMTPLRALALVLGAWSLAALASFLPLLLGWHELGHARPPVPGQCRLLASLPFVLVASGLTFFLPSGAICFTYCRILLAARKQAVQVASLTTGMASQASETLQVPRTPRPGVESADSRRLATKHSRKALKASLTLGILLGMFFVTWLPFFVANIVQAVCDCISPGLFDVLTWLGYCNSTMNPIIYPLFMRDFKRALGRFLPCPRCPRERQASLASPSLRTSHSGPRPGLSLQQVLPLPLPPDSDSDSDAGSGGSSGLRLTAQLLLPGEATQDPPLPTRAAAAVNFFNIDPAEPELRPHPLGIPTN
Sequence of D(2) dopamine receptor (P14416 whole entry): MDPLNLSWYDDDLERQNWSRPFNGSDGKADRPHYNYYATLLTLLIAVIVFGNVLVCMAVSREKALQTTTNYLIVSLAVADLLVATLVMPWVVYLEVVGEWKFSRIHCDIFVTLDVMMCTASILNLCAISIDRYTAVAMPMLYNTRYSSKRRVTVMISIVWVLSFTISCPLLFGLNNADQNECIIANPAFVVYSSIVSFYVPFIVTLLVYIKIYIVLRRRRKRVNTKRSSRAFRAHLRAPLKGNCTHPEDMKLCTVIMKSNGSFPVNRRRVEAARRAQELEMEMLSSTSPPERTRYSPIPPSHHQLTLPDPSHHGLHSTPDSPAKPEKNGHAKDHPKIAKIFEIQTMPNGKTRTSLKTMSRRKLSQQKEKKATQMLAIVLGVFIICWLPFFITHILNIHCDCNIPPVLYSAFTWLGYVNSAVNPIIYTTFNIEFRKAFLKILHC
Sequence of 5-hydroxytryptamine receptor 2A (P28223 whole entry): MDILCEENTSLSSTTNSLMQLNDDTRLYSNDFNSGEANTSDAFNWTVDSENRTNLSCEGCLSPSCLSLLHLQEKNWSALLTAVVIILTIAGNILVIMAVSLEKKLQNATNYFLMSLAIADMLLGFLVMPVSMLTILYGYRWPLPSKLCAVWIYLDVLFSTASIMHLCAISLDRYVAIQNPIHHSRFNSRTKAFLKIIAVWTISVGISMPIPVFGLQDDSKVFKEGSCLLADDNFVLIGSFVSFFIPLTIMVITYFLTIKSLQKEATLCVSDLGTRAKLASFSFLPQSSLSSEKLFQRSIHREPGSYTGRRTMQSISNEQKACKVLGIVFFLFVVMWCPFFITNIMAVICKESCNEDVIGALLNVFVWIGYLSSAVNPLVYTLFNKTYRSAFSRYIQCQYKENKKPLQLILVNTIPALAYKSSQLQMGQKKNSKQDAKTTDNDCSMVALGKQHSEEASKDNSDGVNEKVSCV

For orientation: Ki means the equilibrium dissociation constant of an inhibitor or competing ligand from its target. As to `Cc1nc2c(N3CCNCC3)ccnc2n1Cc1ccc(F)cc1`, the Ki in assay [1] worked out at 317 nM. This lies in the sub-micromolar range.

Molecule `CC(C)c1nc2c(N3CCNCC3)ccnc2n1Cc1ccc(F)cc1` showed a Ki in assay [1] of 80 nM.

For `Cc1nc2c(N3CCNCC3)ccnc2n1Cc1ccccc1`, the Ki in [1] came to 101 nM.

One may read the IC50 as the point on the concentration scale where inhibition reaches its midpoint. Take `CCc1nc2c(N3CCNCC3)ccnc2n1Cc1cccc(Cl)c1`: the Ki is 6100 nM at D(2) dopamine receptor; 7 nM in [1]; 8750 nM in assay [3]; 1350 nM in [4]; 449 nM in assay [5]. Besides, the IC50 in assay [2] is 51.9 nM.

As for `O=S(=O)(c1ccccc1)c1cnc2c(N3CCNCC3)cccc2c1` [INTEPIRDINE], in the assay with Rattus norvegicus [6], the outcome was Active. Besides, the results for the inhibition constant (Ki) (on D(2) dopamine receptor; in [3]) were 997 nM and 14200 nM, respectively.

On to `c1ccc(Cn2cnc3c(N4CCNCC4)nccc32)cc1`, for which the Ki in assay [1] was 450 nM.

Take `CC(C)c1nc2c(N3CCNCC3)ccnc2n1Cc1cccc(Cl)c1`: the Ki at D(2) dopamine receptor was 2940 nM; in assay [3] it was 7140 nM; in assay [4] it was 2280 nM; in [5], 694 nM.

For the molecule `COc1cccc(Cn2c(C(C)C)nc3c(N4CCNCC4)ccnc32)c1`, in [1], the inhibition constant (Ki) was determined as 92 nM.

In assay [1], `CCc1nc2c(N3CCNCC3)ccnc2n1Cc1ccccc1` had an inhibitory constant (Ki) of 36 nM.

In turn, `Cc1nc2c(N3CCNCC3)ccnc2n1Cc1cccc(C(F)(F)F)c1` had a Ki in assay [1] of 62 nM.

Turning to `NC(=O)NC[C@@H]1CCCc2cc(S(=O)(=O)c3cccc(F)c3)ccc21`, the inhibition constant (Ki) in [7] worked out at 0.2 nM. That is a sub-nanomolar value.

In turn, `Cc1nc2c(N3CCNCC3)ccnc2n1Cc1cccc(Cl)c1` had a Ki in [1] of 21 nM.

Turning to `CC(C)c1nc2c(N3CCNCC3)ccnc2n1Cc1ccccc1F`, the affinity in assay [1], expressed as Ki, was 61 nM. This Ki is about 2.9-fold higher than that of the molecule before.

In assay [1], `Fc1ccc(-c2nc3c(N4CCNCC4)ccnc3n2Cc2cccc(F)c2)cc1` registered a Ki of 162 nM.

Molecule `CCC(CC)c1nc2c(N3CCNCC3)ccnc2n1Cc1cccc(C)c1` gave a Ki in [1] of 42 nM.

For `CCC(CC)c1nc2c(N3CCNCC3)ccnc2n1Cc1cccc(Cl)c1`, the Ki in [1] amounted to 30 nM.

Turning to `O=S(=O)(c1ccccc1)n1ncc2c(N3CCNCC3)nccc21`, in [7], affinity was put at a Ki of 5 nM. In other words, the single-digit nanomolar range.

Take `CCc1nc2c(N3CCNCC3)ccnc2n1Cc1ccccc1Cl`: the Ki in [1] amounted to 177 nM.

`CC(C)c1nc2c(N3CCNCC3)ccnc2n1Cc1ccc(Cl)cc1` returned a Ki in [1] of 107 nM.

The molecule `Cc1nc2c(N3CCNCC3)ccnc2n1CCc1cccc(Cl)c1` came in with an inhibition constant Ki in assay [1] of 312 nM. This Ki is about 2.9-fold higher than that of the molecule before.

Regarding `Cc1nc2c(N3CCNCC3)nccc2n1Cc1cccc(Cl)c1`, the Ki in [1] worked out at 254 nM. The Ki values of the last two molecules are within 1.5-fold of each other.

Turning to `Cc1cccc(Cn2c(CC(C)(C)C)nc3c(N4CCNCC4)ccnc32)c1`, the affinity in assay [1], expressed as Ki, was 142 nM. Against the preceding molecule, the Ki is about 1.8-fold lower.

In the case of `CC(C)c1nc2c(N3CCNCC3)ccnc2n1CCc1cccc(Cl)c1`, the Ki in assay [1] turned out to be 80 nM.

For the molecule `CCC(CC)c1nc2c(N3CCNCC3)ccnc2n1Cc1ccccc1Cl`, the Ki in assay [1] was 108 nM.

`Cc1cccc(Cn2c(C)nc3c(N4CCNCC4)ccnc32)c1`: the affinity in assay [1] corresponds to a Ki of 26 nM.

In the case of `Cc1nc2c(N3CCNCC3)ccnc2n1Cc1ccccc1Cl`, the affinity in assay [1] corresponds to a Ki of 829 nM.

In the case of `CCc1nc2c(N3CCNCC3)ccnc2n1Cc1ccc(F)c(F)c1`, the Ki in [1] was found to be 139 nM.

In [1], `Clc1cccc(Cn2cnc3c(N4CCNCC4)ccnc32)c1` yielded a Ki of 33 nM.

In the case of `COc1ccccc1Cn1c(C)nc2c(N3CCNCC3)ccnc21`, the affinity in assay [1] corresponds to a Ki of 337 nM.

In turn, `Clc1cccc(Cn2c(-c3cccs3)nc3c(N4CCNCC4)ccnc32)c1` returned a Ki in assay [1] of 165 nM.

In assay [1], `CCc1nc2c(N3CCNCC3)ccnc2n1Cc1cc(F)ccc1F` came in with a Ki of 57 nM.

`CCc1nc2c(N3CCNCC3)ccnc2n1CCc1cccc(F)c1`: affinity in assay [1] was put at a Ki of 56 nM.

In the case of `Clc1cccc(CCn2cnc3c(N4CCNCC4)ccnc32)c1`, in assay [1], the Ki amounted to 1250 nM.

For the molecule `Clc1cccc(Cn2cnc3c(N4CCNCC4)nccc32)c1`, the Ki in assay [1] was 320 nM. This Ki lies about 3.9-fold lower than the previous one.

`c1ccc(Cn2cnc3c(N4CCNCC4)ccnc32)cc1`: in assay [1], the Ki came out at 110 nM.

In turn, `CC(C)c1nc2c(N3CCNCC3)nccc2n1Cc1cccc(Cl)c1` registered an inhibition constant (Ki) in assay [1] of 126 nM.

`Cc1nc2c(N3CCNCC3)nccc2n1Cc1ccccc1`: the Ki in assay [1] is 374 nM.

Take `Fc1cccc(CCn2cnc3c(N4CCNCC4)ccnc32)c1`: in assay [1], the Ki was found to be 1300 nM.

For the molecule `COc1cc2c(cc1OC)C(=O)C(CC1CCN(Cc3ccccc3)CC1)C2` (stereo not drawn), the result in the assay on Rattus norvegicus [8] was Active. In the assay on Rattus norvegicus [9], the result was inactive.

`COc1cccc(Cn2c(CC(C)(C)C)nc3c(N4CCNCC4)ccnc32)c1` came in with an inhibition constant Ki in assay [1] of 165 nM.

`CC(C)c1nc2c(N3CCNCC3)ccnc2n1Cc1cccc(F)c1`: the Ki stood at 3440 nM on D(2) dopamine receptor; 13 nM in assay [1]; 11900 nM in assay [3]; 5930 nM in [4]; 475 nM in assay [5]. Also, in [2], the IC50 turned out to be 69.5 nM.

The molecule `CCc1nc2c(N3CCNCC3)ccnc2n1CCc1cccc(Cl)c1` returned a Ki in assay [1] of 42 nM.

Source of the values: ChEMBL document CHEMBL4145461, “Novel non-sulfonamide 5-HT6 receptor partial inverse agonist in a group of imidazo[4,5-b]pyridines with cognition enhancing properties” (Eur J Med Chem, 2018).
